Test results: paper PMC3056322 (Journal of the American Chemical Society, 2010)
Non-standard residues stand in square brackets, D forms with d. Residues, ends and D or L forms follow the SMILES beside them. pS = N[C@@H](COP(=O)(O)O)C(=O)O

T1: FFpSPR substrate phosphopeptide (SMILES CC(=O)N[C@@H](Cc1ccccc1)C(=O)N[C@@H](Cc1ccccc1)C(=O)N[C@@H](COP(=O)(O)O)C(=O)N1CCC[C@H]1C(=O)N[C@@H](CCCNC(=N)N)C(N)=O)
T1 chain: Ac-FF[pS]PR-NH2

T2: trans-locked alkene isostere inhibitor (also: pSer-Pro amide replaced by (E)CH=C alkene isostere)
T2 chain: Ac-FF[pS]PR-NH2

T3: cis-locked alkene isostere inhibitor (also: pSer-Pro amide replaced by (Z)CH=C alkene isostere)
T3 chain: Ac-FF[pS]PR-NH2

B1: Pin1 PPIase domain (protein)
chain: PARVRCSHLLVKHSQSRRPSSWRQEKITRTKEEALELINGYIQKIKSGEEDFESLASQFSDCSSAKARGDLGAFSRGQMQKPFEDASFALRTGEMSGPVFTDSGIHIILRTE

Assays:
[1] = molecular target: T4, Pin1-PPIase (truncated human Pin1 construct omitting the WW domain) (Homo sapiens, UniProt Q13526); test: Natural abundance 13C CPMG relaxation dispersion of ligand with Pin1-PPIase; type: binding
T4 sequence (Q13526 50-163 limits assumed): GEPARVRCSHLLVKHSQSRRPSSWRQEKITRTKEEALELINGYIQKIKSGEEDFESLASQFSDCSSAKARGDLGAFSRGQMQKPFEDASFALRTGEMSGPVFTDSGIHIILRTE

[2] = molecular target: T4, Pin1-PPIase (truncated human Pin1 construct omitting the WW domain); test: 2-D 1H–1H EXSY of cis–trans isomerization with Pin1-PPIase; type: biochemical; details: 1H–1H EXSY of attached P4 Hδ protons
Outline: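 2-D 1H–1H EXSY was run on an acetylated, amidated phospho-Ser-Pro pentapeptide substrate with Pin1-PPIase. Enzyme levels relative to ligand were raised up to 20%. Cis–trans exchange rate and cis population were taken from the EXSY data.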

[3] = molecular target: T4, Pin1-PPIase (truncated human Pin1 construct omitting the WW domain); test: 15N–1H chemical shift perturbation ligand titration; type: binding
Outline: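 Pin1-PPIase was titrated with the test compound, and the protein's amide 15N–1H chemical shift perturbations were followed. Kd was obtained by fitting the resulting binding isotherms.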

[4] = molecular target: T1, FFpSPR substrate phosphopeptide; test: NMR chemical shift titration
[5] = molecular target: T2, trans-locked alkene isostere inhibitor; test: NMR chemical shift titration
[6] = molecular target: T3, cis-locked alkene isostere inhibitor; test: NMR chemical shift titration
[7] = side-chain P4-Cδ, 1% Pin1-PPIase, two-state fit

Molecule | kex ([1]; P4-Cα and F1-Cα, 1% Pin1-PPIase) [s⁻¹] | C-terminal R5-Cα dispersion ([1]; R5-Cα, 1% Pin1-PPIase) | kex [1, 7] [s⁻¹] | pminor [1, 7] [%] | 13C dispersion at lower temperature ([1]; with Pin1-PPIase, lower temperature) | pCIS ([2]; cis population) [%] | kex,CIS/TRANS ([2]; cis–trans isomerization) [s⁻¹] | Kd [3] [µM] | Kd [4] [µM] | Kd [5] [µM] | Kd [6] [µM]
CC(=O)N[C@@H](Cc1ccccc1)C(=O)N[C@@H](Cc1ccccc1)C(=O)N[C@@H](COP(=O)(O)O)C(=O)N1CCC[C@H]1C(=O)N[C@@H](CCCNC(=N)N)C(N)=O [FFpSPR, Ac-Phe-Phe-pSer-Pro-Arg-NH2] (Ac-FF[pS]PR-NH2) | 200 to 800 | strong dispersion | 85 ± 9 | 17 ± 4 | decrease in FFpSPR dispersion | 12 ± 2 | 87 ± 4 | 203 ± 46 | – | – | –
B1 | – | – | – | – | – | – | – | – | 203 | 78 | 7
